What was measured:
[1] = Single-dose plasma pharmacokinetics of oral ixazomib; assay type: in vivo, human; conditions: for Total AUC0-last, geometric mean (% CV): single 3 mg oral dose
In short: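 Groups were CrCl ≥90 or <30 ml/min (Cockcroft–Gault) or on haemodialysis. Each patient took a single oral 3 mg dose fasted with about 240 ml water. Plasma was sampled pre-dose to 336 h and assayed by LC-MS/MS (0·5–500 ng/ml). Cmax and AUC0-last came from non-compartmental analysis. Group ratios of geometric means (90% CI) came from ANOVA on log-transformed parameters, with normal function as reference.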

[2] = test system: CYP3A; conditions: supra-therapeutic concentrations; ref unpublished observations; cited from earlier work
[3] = Safety and tolerability: adverse events; assay type: in vivo, human
In short: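 The safety population was all patients given ≥1 dose: a single 3 mg dose in Part A, then optional Part B dosing at 4, 3 or 2·3 mg on days 1, 8 and 15 of 28-d cycles, with or without dexamethasone. AEs, including SAEs, were recorded throughout treatment up to 30 d after the last dose and graded by NCI CTCAE v4.03.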

[4] = severe RI/ESRD patients versus patients with normal renal function

Structure (SMILES): CC(C)C[C@H](NC(=O)CNC(=O)c1cc(Cl)ccc1Cl)B(O)O [ixazomib]
- Total systemic exposure, higher versus normal renal function [1, 4]: 39%
- Unbound systemic exposure, higher versus normal renal function [1, 4]: 38%
- Total AUC0-last, geometric mean (% CV) ([1]; ESRD (n = 6)): 783 (35) h·ng/ml
- Total AUC0-last, geometric mean (% CV) ([1]; normal renal function (n = 15)): 575 (38) ^c h·ng/ml
- Total AUC0-last, geometric mean (% CV) ([1]; severe RI (n = 10)): 813 (51) ^d h·ng/ml
- Contribution to in vitro metabolism of ixazomib [2]: primary contributors
- Any TEAE ([3]; ESRD (N = 7)): 6 (86) n (%)
- Any TEAE, Grade ≥3 ([3]; ESRD (N = 7)): 4 (57) n (%)
- Drug-related SAE ([3]; ESRD (N = 7)): 0 n (%)
- SAE ([3]; ESRD (N = 7)): 3 (43) n (%)
- Study drug-related TEAE ([3]; ESRD (N = 7)): 4 (57) n (%)
- Study drug-related TEAE, Grade ≥3 ([3]; ESRD (N = 7)): 1 (14) n (%)
- TEAE resulting in ixazomib discontinuation ([3]; ESRD (N = 7)): 0 n (%)
- TEAE resulting in ixazomib dose reduction ([3]; ESRD (N = 7)): 0 n (%)
- TEAE: Anaemia ([3]; ESRD (N = 7)): 2 (29) n (%)
- TEAE: Arthralgia ([3]; ESRD (N = 7)): 1 (14) n (%)
- TEAE: Constipation ([3]; ESRD (N = 7)): 1 (14) n (%)
- TEAE: Diarrhoea ([3]; ESRD (N = 7)): 1 (14) n (%)
- TEAE: Dizziness ([3]; ESRD (N = 7)): 1 (14) n (%)
- TEAE: Dyspnoea ([3]; ESRD (N = 7)): 1 (14) n (%)
- TEAE: Fatigue ([3]; ESRD (N = 7)): 1 (14) n (%)
- TEAE: Hypotension ([3]; ESRD (N = 7)): 1 (14) n (%)
- TEAE: Nausea ([3]; ESRD (N = 7)): 2 (29) n (%)
- TEAE: Peripheral oedema ([3]; ESRD (N = 7)): 0 n (%)
- TEAE: URT infection ([3]; ESRD (N = 7)): 1 (14) n (%)
- TEAE: Vomiting ([3]; ESRD (N = 7)): 2 (29) n (%)
- On-study deaths ([3]; ESRD (N = 7), first dose to 30 d after last dose): 1 (14) n (%)
- Dose reductions for ixazomib or dexamethasone ([3]; ESRD group): no dose reductions
- Incidence of AE anaemia ([3]; ESRD group): 29%
- Incidence of grade ≥3 AEs ([3]; ESRD group): 57%
- Incidence of serious AEs ([3]; ESRD group): 43%
- On-study deaths, number ([3]; ESRD group): 1
- Investigator-attributed drug-related anaemia ([3]; ESRD patients): 0%
- Incidence of TEAE anaemia ([3]; all 41 patients): 22%
- Incidence of TEAE diarrhoea ([3]; all 41 patients): 39%
- Incidence of TEAE fatigue ([3]; all 41 patients): 29%
- Incidence of TEAE nausea ([3]; all 41 patients): 34%
- Incidence of TEAE vomiting ([3]; all 41 patients): 32%
- Incidence of grade ≥3 TEAE anaemia ([3]; all 41 patients): 15%
- Incidence of grade ≥3 TEAE decreased platelet count ([3]; all 41 patients): 7%
- Incidence of grade ≥3 TEAE hypotension ([3]; all 41 patients): 7%
- Patients with a TEAE of any grade ([3]; all 41 patients): 95%
- Patients who developed peripheral neuropathy ([3]; all 41 patients (six patients)): 15%
- Incidence of study drug-related TEAE diarrhoea ([3]; all patients): 29%
- Incidence of study drug-related TEAE nausea ([3]; all patients): 29%
- On-study deaths, number ([3]; all patients): three
- Patients with at least 1 TEAE ([3]; four patients with solid tumours (three patients)): 75%
- Any TEAE ([3]; normal renal function (N = 20)): 19 (95) n (%)
- Any TEAE, Grade ≥3 ([3]; normal renal function (N = 20)): 9 (45) n (%)
- Drug-related SAE ([3]; normal renal function (N = 20)): 3 (15) n (%)
- SAE ([3]; normal renal function (N = 20)): 3 (15) n (%)
- Study drug-related TEAE ([3]; normal renal function (N = 20)): 16 (80) n (%)
- Study drug-related TEAE, Grade ≥3 ([3]; normal renal function (N = 20)): 7 (35) n (%)
- TEAE resulting in ixazomib discontinuation ([3]; normal renal function (N = 20)): 2 (10) n (%)
- TEAE resulting in ixazomib dose reduction ([3]; normal renal function (N = 20)): 4 (20) n (%)
- TEAE: Anaemia ([3]; normal renal function (N = 20)): 1 (5) n (%)
- TEAE: Arthralgia ([3]; normal renal function (N = 20)): 3 (15) n (%)
- TEAE: Constipation ([3]; normal renal function (N = 20)): 5 (25) n (%)
- TEAE: Diarrhoea ([3]; normal renal function (N = 20)): 9 (45) n (%)
- TEAE: Dizziness ([3]; normal renal function (N = 20)): 1 (5) n (%)
- TEAE: Dyspnoea ([3]; normal renal function (N = 20)): 2 (10) n (%)
- TEAE: Fatigue ([3]; normal renal function (N = 20)): 5 (25) n (%)
- TEAE: Hypotension ([3]; normal renal function (N = 20)): 1 (5) n (%)
- TEAE: Nausea ([3]; normal renal function (N = 20)): 7 (35) n (%)
- TEAE: Peripheral oedema ([3]; normal renal function (N = 20)): 2 (10) n (%)
- TEAE: URT infection ([3]; normal renal function (N = 20)): 5 (25) n (%)
